37 variants from the RNAGym collection of RNA variant scans (doi:10.1126/science.aae0568) can be followed below.

To fix the notation:
B1: tRNA (parent)
chain: GUUCCGUUGGCGUAAUGGUAACGCGUCUCCCUCCUAAGGAGAAGACUGCGGGUUCGAGUCCCGUACGGAACG

Variants at the floor of the assay were thinned out. Some results are limits rather than exact numbers.

The variants in the data set derive from B1. Briefly: yeast fitness relative to wild type (ratio to wild type); higher = fitter; tRNA-Arg(CCU), competitive growth, 37 C, YPD. An outline of the steps:
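For this measurement, the tRNA-Arg(CCU) gene was varied by chemical synthesis at a 3% per-site mutation rate across 69 sites, and each variant was placed at the native genomic locus in Saccharomyces cerevisiae. The pooled strains went through a 24-hour competition in YPD at 37°C in six parallel replicates, with amplicons from start and end populations read by 100-nucleotide paired-end sequencing. Darwinian fitness relative to wild type followed from the change in each genotype's frequency. Genotypes needed ≥ 100 starting reads, and estimates < 0.5 were set to 0.5.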
Take GUUCCGUUGGCAUAAUGGUAACGCGUCUCCCUCCUAAGGAGAAGACUGUGGGUUCGAGUCCCGUACCGGACG [G12A C49U G67C A69G]: the yeast fitness was no more than 0.5. Regarding GUUCCGUUGGCAUAAUGGUAACGCGUCUCCCUCCUAAGGAGAAGAUUGCGGGAUCGAGUCCCGUACGGAACG [G12A C46U U53A], the yeast fitness is no more than 0.5.

Take GUUCCGUUGGCAUAAUGGUAACGCGUCUCCCUGCUAACGAGAAGACUGCGGGUUCGAGUCCCGUACGGAACG [G12A C33G G38C]: the yeast fitness is no more than 0.5. For GUUCCGUUGGCAUAAUGGUAACGCGUCUCACUCCUAAGGAGAAGACUGCGGGUUCGAGUCCCGUACGGAUCG [G12A C30A A70U], the yeast fitness is 0.759. On to GUUCCGUUGGCAUAAUGGUAACGCGUCUCCCUCCUAAGGAGAAGACUGCGGGUUCGAGUCCAGUACGGAACG [G12A C62A], for which the yeast fitness was 0.823.

Consider GUUCCGUUGGCAUAAUGGUAACGCGUCUCCCUCCUAAGGAGAAGACUGCGGGUUCGAGUCCUGUACGGAACG [G12A C62U], for which the yeast fitness is 0.815. For the variant GUUCCGUUGGCAUAAUGGUAACGCGUCUCCGUCCUAAGGAGAAGACUGCGGGUUCGAGUCCCGUACGGAACG [G12A C31G], the yeast fitness amounted to 0.963. Turning to GUUCCGUUGGCAUAAUAGUAACGCGUCUUCCUCCUAAGGAGAAGACUGCGGGUUCGAGUCCCGUACGGAACG [G12A G17A C29U], the yeast fitness is no more than 0.5. The result for GUUCCGUUGGCAUAAUGGUAACGCGUCUCCCUUCUAAGGACAAGACUGCGGGUUCGAGUCCCGUACGGAACG [G12A C33U G41C] reads no more than 0.5; that for GUUCCGUUGGCAUAAUGGUAACGCGUCUCCUUCCUCAGCAGAAGACUGCGGGUUUGUGUCCCGUACGGAACG [G12A C31U A36C G39C C55U A57U], no more than 0.5. The result for GUUCCGUUGGCAUAAUGGUAACGCGUCUCCCUCCUAAGGAGAAGACUGCGGGUUCGAGUCCUAUACGGAACG [G12A C62U G63A] reads no more than 0.5; that for GUUCCGUUGGCAUAAUGGUAACGCGUCUCCCUCCUAAGGAGAAGACUGAGGCUUCGAGUCCCGUACGGAACG [G12A C49A G52C], no more than 0.5. Regarding GUUCCGUUGGCAUAAUGGUAACGCGUCUCCCUCCUAAGGAGAAGACUGAGAGUUCGAGUCCCGUACGGAACG [G12A C49A G51A], the yeast fitness is no more than 0.5. Turning to GUUCCGUUGGCAUAAUGGUAACGCGUCUCCUUCCUAAGGAGAAGACUGCGGGUUCGAGUCCCGUACGGAGCG [G12A C31U A70G], the yeast fitness was 0.803. For GUUCCGUUGGCAUAAUGGUAACGCGUCUCCCUGCUAAGCAGAAGACUGCGGGUUCGAGUCCCGUACGGCACG [G12A C33G G39C A69C], the yeast fitness was no more than 0.5. As to GUUCCGUUGGCAUAAUGGUAACGCGUCUUCCUCCUAAGGAGAAGACUGCGGGUUCGAGUCCCGAACGGAACG [G12A C29U U64A], the yeast fitness was no more than 0.5.

Turning to GUUCCGUUGGCAUAAUGGUAACGCGUCUCCCUCCUAAGGAGAAGACUGUGGGUUCGAGUCCUGUACGGAACG [G12A C49U C62U], the yeast fitness came out at 0.68. With GUUCCGUUGGCAUAAUAGUAACGCGUCUCCCUCCUAAGGAGAAGACUGCGGGUUCGAGUCCCGUACGGAACG [G12A G17A], the yeast fitness is 0.881. Regarding GUUCCGUUGGCAUAAUGGUAACGCGUCUCCUUCCUAAGGAGAAGACUGCGGGUUCGAGUCUCGAACGGAACG [G12A C31U C61U U64A], the yeast fitness was no more than 0.5. The value for GUUCCGUUGGCAUAAUGGUAACGCGUCUCCCUCCUAAGGAGAAGACUGCGGGUUCGAGUCACGUUCGGAACG [G12A C61A A65U] was no more than 0.5.

For the variant GUUCCGUUGGCAUAAUGCUAACGCGUCUCCCUCCUAAGGAGAAGACUGCGGGUUCGAGUCCCGUACGGAACG [G12A G18C], the yeast fitness was 0.591. On to GUUCCGUUGGCAUAAUGGUAACGCGUCUCCCUACUAAGGGGAAGACUGCGGGUUCGAGUCCCGUACGGAUCG [G12A C33A A40G A70U], for which the yeast fitness is no more than 0.5. GUUCCGUUGGCAUAAUGCUAACGCGUUUCCCUCCUAAGGAGAAGACUGCGGGUUAGAGUCCCGUACGGAACG [G12A G18C C27U C55A]: the yeast fitness is no more than 0.5.

For the variant GUUCCGUUGGCAUAAUGAUAACGCGUUUCCCUCCUAAGGAGAAGAUUACGGGUUCGAGUCCCGUACGGAACG [G12A G18A C27U C46U G48A], the yeast fitness was no more than 0.5. For GUUCCGUUGGCAUAAUGGUAACGCGUCUCCCUCCUAAGGAGAAGACUGUGGGUUCAAGUCGCGUACGGAACG [G12A C49U G56A C61G], the yeast fitness is no more than 0.5. GUUCCGUUGGCAUAAUGGUAACGCGUCUCACUCCUAAGGAGAAGACUGCGGGUUAGAGUCCCGUACAGAACG [G12A C30A C55A G67A]: the yeast fitness is no more than 0.5.

With GUUCCGUUGGCAUAAUGGUAACGCGUCUCACUCCUAAGGAGAAGACUGCGGGUUCGAGUCCCGUACGGAACG [G12A C30A], the yeast fitness came out at 0.915. Take GUUCCGUUGGCAUAAUGGUAACGCGUCUCUCUCCUAAGGAGAAGACUGCGGGUUCGAGUCCCGUACGGAACG [G12A C30U]: the yeast fitness was determined as 0.836.

GUUCCGUUGGCAUAAUGAUAACGCGUCUCCCUCCUAAGGAGAAGACUGCGGGUUCGAGUCGCGUACGGAGCG [G12A G18A C61G A70G]: the yeast fitness came out at 0.682. The result for GUUCCGUUGGCAUAAUAAUAACGCGUCUCCCUCCUGAGGAGUAGAUUGCGGGUUUGAGUCCCGUACGGAACG [G12A G17A G18A A36G A42U C46U C55U] reads 0.581. The value for GUUCCGUUGGCAUAAUGUUAACGCGUCUCCCUCCUAAGAAGAAGACUGCGGGUUCGAGUCCCGUACGGAACG [G12A G18U G39A] was no more than 0.5; that for GUUCCGUUGGCAUAAUGGUAACGCGUCUCCCUCCUAAGGAGAAGACUGAGGGUUCGAGUCCCGUACGGAACG [G12A C49A] was 0.67. Consider GUUCCGUUGGCAUAAUGGUAACGCGUCUCCCUCCUAAGGAGAAGACUGGGGGUUCGAGUCCCGUACGGAACG [G12A C49G], for which the yeast fitness was determined as 0.943.

Turning to GUUCCGUUGGCAUAAUAGUACCGCGUCUUCCUCCUAAGGAGAAGACUGCGGGUUCGAGUCCCGUACGGAACG [G12A G17A A21C C29U], the yeast fitness was no more than 0.5. GUUCCGUUGGCAUAAUGGUAACACGUCUCCCUCCUAAGGAGAAGACUGUGGGUUCGAGUUCCGUACAGAACG [G12A G23A C49U C60U G67A]: the yeast fitness was no more than 0.5.

For the variant GUUCCGUUGGCAUAAUCGUAACGCGUCUCCCUCCUAAGGAGAAGACUGCGGGUUCGAGUCCCGUAUGGAACG [G12A G17C C66U], the yeast fitness is no more than 0.5. For GUUCCGUUGGCAUAAUGGUAACGCGUCUCCCUCCUAAGGAGAAGAGUGCGGGUUCGCGUCCCGUACGGAACG [G12A C46G A57C], the yeast fitness was no more than 0.5.
